Results on 11 molecules are retold here after BindingDB's records for doi:10.1021/jm030056e (Glaxosmithkline, 2003).

Test [1] has as its target cGMP-specific 3',5'-cyclic phosphodiesterase (Bos taurus, UniProt Q28156). Briefly: Inhibitory activity against bovine PDE5 (phosphodiesterase-5).
Test [2] addresses cGMP-dependent 3',5'-cyclic phosphodiesterase (Homo sapiens, UniProt O00408). Briefly: Inhibition of human recombinant PDE2 (phosphodiesterase 2). Summed up:
(§1)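 Incubated 30 min at 30 °C under initial-velocity conditions (≤10-15% hydrolysis). Product separated on QAE Sephadex and counted by scintillation; final DMSO 2%.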

The target of test [3] is Phosphodiesterase (Bos taurus, UniProt E1BN64). Description: Inhibition of bovine aorta PDE3 (phosphodiesterase 3). Summed up:
as §1

The term IC50 denotes the point on the concentration scale where inhibition reaches its midpoint.

Sequence of Phosphodiesterase (E1BN64 whole entry): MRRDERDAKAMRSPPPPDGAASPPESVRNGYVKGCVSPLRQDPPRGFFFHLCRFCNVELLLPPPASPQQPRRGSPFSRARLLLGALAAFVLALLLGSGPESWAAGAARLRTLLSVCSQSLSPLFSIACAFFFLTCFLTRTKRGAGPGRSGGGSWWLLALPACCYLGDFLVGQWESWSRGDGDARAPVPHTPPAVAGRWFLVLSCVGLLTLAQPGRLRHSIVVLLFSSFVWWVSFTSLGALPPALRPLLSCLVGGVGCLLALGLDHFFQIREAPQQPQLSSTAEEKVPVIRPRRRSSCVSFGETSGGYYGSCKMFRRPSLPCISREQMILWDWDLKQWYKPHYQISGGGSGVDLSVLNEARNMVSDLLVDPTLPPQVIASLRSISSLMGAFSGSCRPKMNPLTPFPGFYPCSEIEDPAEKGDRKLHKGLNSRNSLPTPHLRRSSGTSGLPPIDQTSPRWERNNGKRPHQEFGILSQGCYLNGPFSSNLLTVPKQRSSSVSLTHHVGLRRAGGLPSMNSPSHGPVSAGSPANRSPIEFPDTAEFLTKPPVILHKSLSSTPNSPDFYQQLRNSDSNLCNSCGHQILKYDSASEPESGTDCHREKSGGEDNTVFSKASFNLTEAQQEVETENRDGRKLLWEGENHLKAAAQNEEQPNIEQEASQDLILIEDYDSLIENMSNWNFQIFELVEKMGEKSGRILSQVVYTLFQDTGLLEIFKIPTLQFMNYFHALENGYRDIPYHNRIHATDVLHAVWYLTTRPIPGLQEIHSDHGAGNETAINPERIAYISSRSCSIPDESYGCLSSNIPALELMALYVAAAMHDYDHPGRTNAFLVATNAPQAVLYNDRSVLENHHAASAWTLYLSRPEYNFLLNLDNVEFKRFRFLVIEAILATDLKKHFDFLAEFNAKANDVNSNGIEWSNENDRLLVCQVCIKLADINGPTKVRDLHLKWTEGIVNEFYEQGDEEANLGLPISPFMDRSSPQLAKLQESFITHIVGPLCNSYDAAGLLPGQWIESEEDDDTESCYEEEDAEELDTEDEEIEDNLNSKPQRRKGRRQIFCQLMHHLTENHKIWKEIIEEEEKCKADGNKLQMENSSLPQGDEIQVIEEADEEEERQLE
Sequence of cGMP-dependent 3',5'-cyclic phosphodiesterase (O00408 whole entry): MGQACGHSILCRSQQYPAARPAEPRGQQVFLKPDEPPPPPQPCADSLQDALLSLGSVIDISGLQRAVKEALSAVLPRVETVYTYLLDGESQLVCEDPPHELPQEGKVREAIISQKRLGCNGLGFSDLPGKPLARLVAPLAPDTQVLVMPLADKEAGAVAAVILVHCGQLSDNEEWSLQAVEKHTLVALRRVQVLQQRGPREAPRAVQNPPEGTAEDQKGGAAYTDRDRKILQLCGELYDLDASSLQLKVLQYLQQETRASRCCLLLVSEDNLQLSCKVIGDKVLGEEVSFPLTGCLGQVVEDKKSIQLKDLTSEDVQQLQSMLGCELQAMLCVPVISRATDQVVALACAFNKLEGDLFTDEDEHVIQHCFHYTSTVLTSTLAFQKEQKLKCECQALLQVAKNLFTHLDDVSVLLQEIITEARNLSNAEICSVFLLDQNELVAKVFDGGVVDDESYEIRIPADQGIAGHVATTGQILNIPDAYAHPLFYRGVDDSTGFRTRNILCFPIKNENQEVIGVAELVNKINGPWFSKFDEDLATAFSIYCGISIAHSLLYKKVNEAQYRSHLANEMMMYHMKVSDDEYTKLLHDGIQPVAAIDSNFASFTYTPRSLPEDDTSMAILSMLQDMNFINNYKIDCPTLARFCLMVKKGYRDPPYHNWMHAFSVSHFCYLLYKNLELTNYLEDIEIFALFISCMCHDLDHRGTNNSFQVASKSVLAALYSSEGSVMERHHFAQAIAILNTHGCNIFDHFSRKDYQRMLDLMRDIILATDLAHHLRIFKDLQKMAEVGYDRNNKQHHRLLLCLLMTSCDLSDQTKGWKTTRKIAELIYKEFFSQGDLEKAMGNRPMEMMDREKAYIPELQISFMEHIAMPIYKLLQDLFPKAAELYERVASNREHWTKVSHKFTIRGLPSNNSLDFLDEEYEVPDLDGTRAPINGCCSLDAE

`COc1ccc([C@H]2c3[nH]c4ccccc4c3Cc3c(O)n(CCN4CCCC4)c(=O)n32)cc1`: 100 nM corresponded to half-maximal inhibition in test [1] (IC50).

With `COc1ccc([C@@H]2c3[nH]c4ccccc4c3Cc3c(O)n(Cc4ccccc4)c(=O)n32)cc1` [(3aR,10R)-2-Benzyl-10-(4-methoxy-phenyl)-3a,4,9,10-tetrahydro-2,9,10a-triaza-cyclopenta[b]fluorene-1,3-dione], the half-maximal inhibitory concentration (IC50) in test [2] and in test [3] was above 10000 nM throughout.

Take `CCCCn1c(O)c2n(c1=O)[C@H](c1ccc(OC)cc1)c1[nH]c3ccccc3c1C2` [(3aR,10R)-2-Butyl-10-(4-methoxy-phenyl)-3a,4,9,10-tetrahydro-2,9,10a-triaza-cyclopenta[b]fluorene-1,3-dione]: the half-maximal inhibitory concentration (IC50) in test [2] and in test [3] was above 10000 nM throughout.

On to `CCCCn1c(O)c2n(c1=O)[C@H](c1ccoc1)c1[nH]c3ccccc3c1C2` [(3aR,10R)-2-Butyl-10-furan-3-yl-3a,4,9,10-tetrahydro-2,9,10a-triaza-cyclopenta[b]fluorene-1,3-dione], for which, in test [1], the 50% inhibitory concentration (IC50) worked out at 100 nM.

As to `COc1ccc([C@@H]2c3[nH]c4ccccc4c3Cc3c(O)n(C4CCCCC4)c(=O)n32)cc1` [(3aR,10R)-2-Cyclohexyl-10-(4-methoxy-phenyl)-3a,4,9,10-tetrahydro-2,9,10a-triaza-cyclopenta[b]fluorene-1,3-dione], the IC50 in test [1] was 7 nM; in test [2], above 10000 nM.

On to `COc1ccc([C@H]2c3[nH]c4ccccc4c3Cc3c(O)n(CCN(C)C)c(=O)n32)cc1` [(3aR,10S)-2-(2-Dimethylamino-ethyl)-10-(4-methoxy-phenyl)-3a,4,9,10-tetrahydro-2,9,10a-triaza-cyclopenta[b]fluorene-1,3-dione], for which the concentration for half-maximal inhibition (IC50) in test [1] came out at 30 nM.

As to `CCCCn1c(O)c2n(c1=O)[C@@H](c1ccc(OC)cc1)c1[nH]c3ccccc3c1C2` [(3aR,10S)-2-Butyl-10-(4-methoxy-phenyl)-3a,4,9,10-tetrahydro-2,9,10a-triaza-cyclopenta[b]fluorene-1,3-dione], the IC50 in test [2] and in test [3] was above 10000 nM throughout.

`COc1ccc([C@H]2c3[nH]c4ccccc4c3Cc3c(O)n(Cc4cccnc4)c(=O)n32)cc1` [(3aR,10S)-10-(4-Methoxy-phenyl)-2-pyridin-3-ylmethyl-3a,4,9,10-tetrahydro-2,9,10a-triaza-cyclopenta[b]fluorene-1,3-dione] had a half-maximal inhibitory concentration (IC50) in test [1] of 20 nM.

`COc1ccc([C@H]2c3[nH]c4ccccc4c3Cc3c(O)[nH]c(=O)n32)cc1` [(3aR,10S)-10-(4-Methoxy-phenyl)-3a,4,9,10-tetrahydro-2,9,10a-triaza-cyclopenta[b]fluorene-1,3-dione] registered a half-maximal inhibitory concentration (IC50) in test [1] of 20 nM.

Take `CCCCn1c(O)c2n(c1=O)[C@H](c1ccncc1)c1[nH]c3ccccc3c1C2` [Cis-2-Butyl-10-pyridin-4-yl-3a,4,9,10-tetrahydro-2,9,10a-triaza-cyclopenta[b]fluorene-1,3-dione]: in test [1], the midpoint of inhibition, the IC50, lay at 300 nM.

Consider `CCCCn1c(O)c2n(c1=O)[C@H](c1ccsc1)c1[nH]c3ccccc3c1C2` [Cis-2-Butyl-10-thiophen-3-yl-3a,4,9,10-tetrahydro-2,9,10a-triaza-cyclopenta[b]fluorene-1,3-dione], for which, in test [1], the half-maximal inhibitory concentration (IC50) turned out to be 30 nM.
